ChEMBL document CHEMBL4354843, “Structure-Based Design of a Potent and Selective Covalent Inhibitor for SRC Kinase That Targets a P-Loop Cysteine” (J Med Chem, 2020)

What was measured:
[1] = molecular target: Tyrosine-protein kinase Lck (Homo sapiens) (UniProt P06239); assay: Binding affinity to wild-type human partial length LCK (R207 to P509 residues) expressed in bacterial expression system assessed as residual binding level at 1 uM by Kinomescan method relative to control
How it was run: (§1)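 Active-site-directed competition binding panel of 468 kinases (KinomeScan), compound at 1 μM. The read-out is kinase remaining bound, given as a percentage of the DMSO control. […]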

[2] = molecular target: Casein kinase I isoform epsilon (Homo sapiens) (UniProt P49674); assay: Binding affinity to wild-type human full length CSNK1E (M1 to K416 residues) expressed in bacterial expression system assessed as residual binding level at 1 uM by Kinomescan method relative to control
How it was run: (§2)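 Active-site-directed KinomeScan competition binding panel covering 468 kinases, compound tested at 1 μM. Each readout is the kinase signal remaining with compound, expressed as a percentage of the DMSO control. […]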

[3] = molecular target: Casein kinase II subunit alpha (Homo sapiens) (UniProt P68400); assay: Binding affinity to wild-type human full length CSNK2A1 (M1 to Q391 residues) expressed in mammalian expression system assessed as residual binding level at 1 uM by Kinomescan method relative to control
How it was run: (§3)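 KinomeScan, an active site-directed competition binding panel of 468 kinases. The test compound was at 1 μM. The readout is remaining kinase binding as a percentage of the DMSO control. Scores above 35% were treated as weak binding and not listed.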

[4] = molecular target: Serine/threonine-protein kinase ULK1 (Homo sapiens) (UniProt O75385); assay: Binding affinity to wild-type human partial length ULK1 (M1 to T309 residues) expressed in mammalian expression system assessed as residual binding level at 1 uM by Kinomescan method relative to control
[5] = molecular target: Mitogen-activated protein kinase kinase kinase 13 (Homo sapiens) (UniProt O43283); assay: Binding affinity to wild-type human full length LZK (M1 to W966 residues) expressed in mammalian expression system assessed as residual binding level at 1 uM by Kinomescan method relative to control
How it was run: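 Active-site-directed competition binding panel (KinomeScan) covering 468 kinases. Test agent was screened at 1 μM. The read-out is the remaining kinase signal expressed relative to a DMSO control. Scores above 35%, taken as weak binding, were not reported.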

[6] = molecular target: Death-associated protein kinase 3 (Homo sapiens) (UniProt O43293); assay: Binding affinity to wild-type human partial length DAPK3 (M1 to A277 residues) expressed in bacterial expression system assessed as residual binding level at 1 uM by Kinomescan method relative to control
[7] = molecular target: Receptor-interacting serine/threonine-protein kinase 1 (Homo sapiens) (UniProt Q13546); assay: Binding affinity to wild-type human partial length RIPK1 (M1 to K305 residues) expressed in bacterial expression system assessed as residual binding level at 1 uM by Kinomescan method relative to control
[8] = molecular target: Rho-associated protein kinase 2 (Homo sapiens) (UniProt O75116); assay: Binding affinity to wild-type human partial length ROCK2 (M1 to T431 residues) expressed in mammalian expression system assessed as residual binding level at 1 uM by Kinomescan method relative to control
[9] = molecular target: Protein kinase C iota type (Homo sapiens) (UniProt P41743); assay: Binding affinity to wild-type human partial length PRKCI (H215 to V587 residues) expressed in mammalian expression system assessed as residual binding level at 1 uM by Kinomescan method relative to control; how it was run: as §1
[10] = molecular target: Atypical kinase COQ8B, mitochondrial (Homo sapiens) (UniProt Q96D53); assay: Binding affinity to wild-type human full length ADCK4 (M1 to S544 residues) expressed in bacterial expression system assessed as residual binding level at 1 uM by Kinomescan method relative to control; how it was run: as §2
[11] = test system: Epidermal growth factor receptor (Homo sapiens), P00533 [UNDEFINED MUTATION]; assay: Binding affinity to human partial length EGFR E746-A750del mutant expressed in bacterial expression system assessed as residual binding level at 1 uM by Kinomescan method relative to control
How it was run: (§4)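 KinomeScan active site-directed competition binding panel (468 kinases), compound tested at 1 μM. Result expressed as remaining kinase signal versus DMSO control (percent of control).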

[12] = molecular target: Cyclin-dependent kinase 7 (Homo sapiens) (UniProt P50613); assay: Binding affinity to wild-type human full length CDK7 (M1 to L344 residues) expressed in mammalian expression system assessed as residual binding level at 1 uM by Kinomescan method relative to control; how it was run: as §2
[13] = molecular target: Membrane-associated tyrosine- and threonine-specific cdc2-inhibitory kinase (Homo sapiens) (UniProt Q99640); assay: Binding affinity to wild-type human partial length PKMYT1 (A88 to G366 residues) expressed in bacterial expression system assessed as residual binding level at 1 uM by Kinomescan method relative to control
[14] = molecular target: Receptor tyrosine-protein kinase erbB-3 (Homo sapiens) (UniProt P21860); assay: Binding affinity to wild-type human partial length ERBB3 (G684 to A987 residues) expressed in mammalian expression system assessed as residual binding level at 1 uM by Kinomescan method relative to control
[15] = molecular target: Serine/threonine-protein kinase Chk2 (Homo sapiens) (UniProt O96017); assay: Binding affinity to wild-type human partial length CHEK2 (S253 to E574 residues) expressed in bacterial expression system assessed as residual binding level at 1 uM by Kinomescan method relative to control; how it was run: as §3
[16] = molecular target: Dual specificity mitogen-activated protein kinase kinase 7 (Homo sapiens) (UniProt O14733); assay: Binding affinity to wild-type human full length MKK7 (M1 to R419 residues) expressed in mammalian expression system assessed as residual binding level at 1 uM by Kinomescan method relative to control; how it was run: as §3
[17] = molecular target: Protein kinase C eta type (Homo sapiens) (UniProt P24723); assay: Binding affinity to wild-type human partial length PRKCH (S324 to P683 residues) expressed in bacterial expression system assessed as residual binding level at 1 uM by Kinomescan method relative to control
[18] = test system: Tyrosine-protein kinase ABL1 (Homo sapiens), P00519 [F317L]; assay: Binding affinity to human phosphorylated ABL1 F317L mutant (S229 to K512 residues) expressed in mammalian expression system assessed as residual binding level at 1 uM by Kinomescan method relative to control; how it was run: as §4
[19] = molecular target: Cyclin-dependent kinase 8 (Homo sapiens) (UniProt P49336); assay: Binding affinity to wild-type human partial length CDK8 (M1 to T360 residues) expressed in bacterial expression system assessed as residual binding level at 1 uM by Kinomescan method relative to control
[20] = molecular target: Receptor-type tyrosine-protein kinase FLT3 (Homo sapiens) (UniProt P36888); assay: Binding affinity to wild-type human partial length autoinhibited FLT3 (H564 to Y969 residues) expressed in mammalian expression system assessed as residual binding level at 1 uM by Kinomescan method relative to control
[21] = molecular target: Mast/stem cell growth factor receptor Kit (Homo sapiens) (UniProt P10721); assay: Binding affinity to wild-type human partial length KIT (I571 to D952 residues) expressed in bacterial expression system assessed as residual binding level at 1 uM by Kinomescan method relative to control

Casein kinase I isoform epsilon (Homo sapiens), sequence (P49674 whole entry, looked up, the tested form may be a part, canonical isoform): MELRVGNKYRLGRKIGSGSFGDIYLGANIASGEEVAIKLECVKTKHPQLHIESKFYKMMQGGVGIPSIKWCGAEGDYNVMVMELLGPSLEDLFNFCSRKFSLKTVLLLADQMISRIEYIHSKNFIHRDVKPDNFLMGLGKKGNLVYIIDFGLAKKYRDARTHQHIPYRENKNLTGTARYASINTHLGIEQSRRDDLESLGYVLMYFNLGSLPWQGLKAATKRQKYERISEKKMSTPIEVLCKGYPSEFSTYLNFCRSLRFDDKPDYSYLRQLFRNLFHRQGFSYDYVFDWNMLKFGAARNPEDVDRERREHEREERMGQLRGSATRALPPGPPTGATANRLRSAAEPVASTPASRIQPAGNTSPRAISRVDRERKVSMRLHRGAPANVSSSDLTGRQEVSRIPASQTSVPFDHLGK
Tyrosine-protein kinase ABL1 (Homo sapiens), P00519 [F317L], sequence (P00519 whole entry F317L, the tested form may be a part): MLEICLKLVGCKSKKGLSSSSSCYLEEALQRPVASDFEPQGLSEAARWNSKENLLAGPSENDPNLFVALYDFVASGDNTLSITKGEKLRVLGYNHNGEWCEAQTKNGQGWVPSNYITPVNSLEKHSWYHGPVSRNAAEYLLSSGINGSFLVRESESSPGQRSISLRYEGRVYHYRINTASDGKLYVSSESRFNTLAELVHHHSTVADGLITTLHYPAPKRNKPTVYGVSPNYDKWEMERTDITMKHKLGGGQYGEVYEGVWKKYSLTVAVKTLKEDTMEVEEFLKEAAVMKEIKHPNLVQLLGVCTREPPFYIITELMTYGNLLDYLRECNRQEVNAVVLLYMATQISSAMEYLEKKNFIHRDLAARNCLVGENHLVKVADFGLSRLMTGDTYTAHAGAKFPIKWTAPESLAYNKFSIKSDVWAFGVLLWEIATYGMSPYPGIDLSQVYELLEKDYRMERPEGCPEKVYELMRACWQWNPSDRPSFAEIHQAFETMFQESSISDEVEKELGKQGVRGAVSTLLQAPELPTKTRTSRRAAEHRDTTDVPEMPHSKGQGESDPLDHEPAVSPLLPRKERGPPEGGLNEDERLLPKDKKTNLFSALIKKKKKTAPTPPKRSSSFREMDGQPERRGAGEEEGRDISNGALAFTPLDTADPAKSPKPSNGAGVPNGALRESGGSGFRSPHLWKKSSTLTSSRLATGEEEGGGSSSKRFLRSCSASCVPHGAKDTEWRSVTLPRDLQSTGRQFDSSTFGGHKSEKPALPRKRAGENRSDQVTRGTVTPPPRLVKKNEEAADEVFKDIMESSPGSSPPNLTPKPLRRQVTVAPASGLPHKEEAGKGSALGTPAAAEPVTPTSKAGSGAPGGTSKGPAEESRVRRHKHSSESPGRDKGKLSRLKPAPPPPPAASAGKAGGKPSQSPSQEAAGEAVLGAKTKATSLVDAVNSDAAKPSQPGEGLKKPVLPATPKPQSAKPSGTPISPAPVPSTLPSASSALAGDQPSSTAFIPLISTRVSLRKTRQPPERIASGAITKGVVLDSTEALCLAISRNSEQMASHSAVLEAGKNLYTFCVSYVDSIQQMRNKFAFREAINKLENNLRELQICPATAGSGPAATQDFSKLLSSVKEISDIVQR
Dual specificity mitogen-activated protein kinase kinase 7 (Homo sapiens), sequence (O14733 whole entry, the tested form may be a part): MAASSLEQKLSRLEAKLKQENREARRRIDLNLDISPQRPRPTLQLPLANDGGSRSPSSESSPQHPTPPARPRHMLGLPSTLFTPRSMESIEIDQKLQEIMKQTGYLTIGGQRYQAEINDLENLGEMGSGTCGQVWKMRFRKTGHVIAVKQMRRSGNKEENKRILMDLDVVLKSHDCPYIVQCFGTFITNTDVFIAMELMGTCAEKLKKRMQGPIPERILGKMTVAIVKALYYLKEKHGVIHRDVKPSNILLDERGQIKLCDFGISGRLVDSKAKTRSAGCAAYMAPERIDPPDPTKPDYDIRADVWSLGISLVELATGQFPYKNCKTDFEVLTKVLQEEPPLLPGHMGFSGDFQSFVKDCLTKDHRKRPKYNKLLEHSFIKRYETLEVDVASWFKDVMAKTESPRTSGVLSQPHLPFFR
Receptor-interacting serine/threonine-protein kinase 1 (Homo sapiens), sequence (Q13546 whole entry, the tested form may be a part): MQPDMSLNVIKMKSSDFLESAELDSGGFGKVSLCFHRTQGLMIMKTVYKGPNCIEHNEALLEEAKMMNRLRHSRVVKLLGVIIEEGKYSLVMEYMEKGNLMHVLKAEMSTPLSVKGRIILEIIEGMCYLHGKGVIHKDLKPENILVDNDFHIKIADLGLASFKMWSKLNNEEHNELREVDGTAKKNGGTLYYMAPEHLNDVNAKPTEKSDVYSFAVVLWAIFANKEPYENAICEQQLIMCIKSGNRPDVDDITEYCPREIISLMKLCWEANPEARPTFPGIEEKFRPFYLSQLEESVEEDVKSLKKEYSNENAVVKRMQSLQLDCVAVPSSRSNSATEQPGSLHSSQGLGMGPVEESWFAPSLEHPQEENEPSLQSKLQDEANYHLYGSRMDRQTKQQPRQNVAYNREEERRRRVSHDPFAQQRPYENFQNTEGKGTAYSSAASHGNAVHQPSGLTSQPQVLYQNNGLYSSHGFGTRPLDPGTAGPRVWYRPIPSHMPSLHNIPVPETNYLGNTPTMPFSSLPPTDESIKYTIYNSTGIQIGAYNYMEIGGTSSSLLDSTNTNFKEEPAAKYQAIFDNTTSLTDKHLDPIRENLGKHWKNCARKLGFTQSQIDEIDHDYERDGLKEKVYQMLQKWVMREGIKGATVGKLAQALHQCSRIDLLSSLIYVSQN
Protein kinase C eta type (Homo sapiens), sequence (P24723 whole entry, the tested form may be a part): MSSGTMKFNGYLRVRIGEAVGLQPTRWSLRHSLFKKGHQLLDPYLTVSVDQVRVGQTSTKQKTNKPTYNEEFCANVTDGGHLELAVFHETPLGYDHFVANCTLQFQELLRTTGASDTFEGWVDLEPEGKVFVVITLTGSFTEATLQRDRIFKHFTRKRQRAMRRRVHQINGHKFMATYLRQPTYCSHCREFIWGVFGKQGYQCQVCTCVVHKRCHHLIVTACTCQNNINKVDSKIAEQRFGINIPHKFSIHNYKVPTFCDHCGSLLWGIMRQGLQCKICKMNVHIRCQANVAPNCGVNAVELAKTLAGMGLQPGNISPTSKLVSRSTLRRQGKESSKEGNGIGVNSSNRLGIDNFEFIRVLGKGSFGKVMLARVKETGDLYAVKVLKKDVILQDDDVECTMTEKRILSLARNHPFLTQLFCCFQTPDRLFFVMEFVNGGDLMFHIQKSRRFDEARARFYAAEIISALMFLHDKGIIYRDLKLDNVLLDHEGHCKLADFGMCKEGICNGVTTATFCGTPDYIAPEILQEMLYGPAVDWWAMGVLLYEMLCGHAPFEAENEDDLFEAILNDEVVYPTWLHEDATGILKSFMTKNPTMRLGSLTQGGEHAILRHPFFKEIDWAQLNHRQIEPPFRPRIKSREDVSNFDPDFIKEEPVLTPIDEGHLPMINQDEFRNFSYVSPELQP
Membrane-associated tyrosine- and threonine-specific cdc2-inhibitory kinase (Homo sapiens), sequence (Q99640 whole entry, the tested form may be a part): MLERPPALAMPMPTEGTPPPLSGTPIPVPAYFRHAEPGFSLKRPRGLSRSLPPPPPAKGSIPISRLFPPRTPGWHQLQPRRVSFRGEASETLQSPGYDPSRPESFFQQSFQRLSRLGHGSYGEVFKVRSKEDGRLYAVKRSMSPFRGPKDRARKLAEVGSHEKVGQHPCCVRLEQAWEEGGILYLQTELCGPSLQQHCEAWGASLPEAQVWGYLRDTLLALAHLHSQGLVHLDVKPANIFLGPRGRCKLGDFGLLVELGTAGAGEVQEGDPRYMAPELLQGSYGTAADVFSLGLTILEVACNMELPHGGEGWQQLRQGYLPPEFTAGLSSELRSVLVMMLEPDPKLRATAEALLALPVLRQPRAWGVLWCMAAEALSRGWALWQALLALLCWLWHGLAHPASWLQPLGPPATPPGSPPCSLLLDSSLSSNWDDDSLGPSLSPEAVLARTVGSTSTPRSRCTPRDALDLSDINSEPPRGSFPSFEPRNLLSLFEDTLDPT
Death-associated protein kinase 3 (Homo sapiens), sequence (O43293 whole entry, looked up, the tested form may be a part): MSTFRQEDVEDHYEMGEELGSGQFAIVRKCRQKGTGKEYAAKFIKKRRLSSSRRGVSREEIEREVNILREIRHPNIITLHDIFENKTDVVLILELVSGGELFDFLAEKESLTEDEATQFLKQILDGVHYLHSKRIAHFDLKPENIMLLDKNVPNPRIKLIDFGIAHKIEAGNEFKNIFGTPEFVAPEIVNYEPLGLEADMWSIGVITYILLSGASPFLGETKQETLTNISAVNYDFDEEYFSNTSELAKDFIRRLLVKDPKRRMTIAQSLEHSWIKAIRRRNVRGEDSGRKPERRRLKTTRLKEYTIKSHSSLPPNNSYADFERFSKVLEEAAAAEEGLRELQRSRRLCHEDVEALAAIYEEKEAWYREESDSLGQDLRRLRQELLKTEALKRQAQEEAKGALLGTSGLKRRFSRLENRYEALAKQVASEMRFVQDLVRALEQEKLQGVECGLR
Casein kinase II subunit alpha (Homo sapiens), sequence (P68400 whole entry, looked up, the tested form may be a part): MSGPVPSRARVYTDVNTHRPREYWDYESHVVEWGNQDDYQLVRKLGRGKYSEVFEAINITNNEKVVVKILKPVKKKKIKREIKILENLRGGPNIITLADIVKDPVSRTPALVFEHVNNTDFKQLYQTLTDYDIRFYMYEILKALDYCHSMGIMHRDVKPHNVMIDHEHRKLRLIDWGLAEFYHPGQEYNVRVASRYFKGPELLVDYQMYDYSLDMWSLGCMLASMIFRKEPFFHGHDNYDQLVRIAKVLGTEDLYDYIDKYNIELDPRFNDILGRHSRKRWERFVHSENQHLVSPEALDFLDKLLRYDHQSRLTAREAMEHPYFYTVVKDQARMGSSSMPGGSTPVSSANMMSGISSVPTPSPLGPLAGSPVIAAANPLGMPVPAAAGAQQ
Cyclin-dependent kinase 7 (Homo sapiens), sequence (P50613 whole entry, the tested form may be a part): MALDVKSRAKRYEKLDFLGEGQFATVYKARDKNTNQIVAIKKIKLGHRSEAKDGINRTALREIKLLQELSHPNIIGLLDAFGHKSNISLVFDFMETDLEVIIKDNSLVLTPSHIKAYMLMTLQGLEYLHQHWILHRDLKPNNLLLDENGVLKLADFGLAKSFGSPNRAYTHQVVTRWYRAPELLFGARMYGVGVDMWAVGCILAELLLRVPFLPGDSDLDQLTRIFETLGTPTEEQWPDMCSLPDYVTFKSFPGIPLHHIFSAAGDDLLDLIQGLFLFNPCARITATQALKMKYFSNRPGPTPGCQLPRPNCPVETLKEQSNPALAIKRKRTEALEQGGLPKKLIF

Q: Which results are given for `C=CC(=O)Nc1ccccc1Nc1nc(Nc2ccc(N3CCN(C)CC3)cc2)ncc1C(=O)Nc1c(C)cccc1Cl`?
A: Activity [1]: 0.25%; Activity [2]: 100%; Activity [3]: 68%; Activity [4]: 100%; Activity [5]: 91%; Activity [6]: 100%; Activity [7]: 100%; Activity [8]: 100%; Activity [9]: 94%; Activity [10]: 100%; Activity [11]: 67%; Activity [12]: 100%; Activity [13]: 100%; Activity [14]: 89%; Activity [15]: 90%; Activity [16]: 96%; Activity [17]: 100%; Activity [18]: 1.3%; Activity [19]: 100%; Activity [20]: 100%; Activity [21]: 40%
